Source: PubChem
Sampled rows, rich in hits. Any-hit rate of the full collection: about 1.8%.
M4 ag: agonists of human muscarinic M4 receptor (CHRM4) | P08173 | CHO-K1 hM4/Gqi5, Fluo-8 calcium fluorescence; vehicle 0%, full acetylcholine response 100% | activation, % at 3 µM | 0.14% of 360,000 active;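 active = activation above the run mean over all test wells plus 3 SD, cut at about 32% in these data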;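 note: peak over basal fluorescence ratio per well then scaled between controls; 0% = DMSO wells and 100% = acetylcholine at EC100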
CHRM4 PAM: positive allosteric modulators of human muscarinic M4 receptor; 0.4% of 360,000 active; activation, % at 3 µM; P08173; CHO-K1 hM4/Gqi5, Fluo-8 calcium fluorescence, ACh EC20; 0% = ACh EC20, 100% = maximal ACh;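 active = activation above its plate's cutoff, the mean activation of sample wells plus 3 SD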
CHRM5 agonist: CHRM5 agonism in calcium assay; CHO-K1 hM5 cells, Fluo-8 calcium fluorescence; 0% DMSO wells, 100% maximal acetylcholine response; activation, % at 3 µM; 0.19% of 360,000 active; AID 624037;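 active = activation above the run's mean over test compounds plus 3 SD, cut at about 23% in these data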;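 note: signal is peak over basal fluorescence ratio across the kinetic read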
Target sequence (P08912 whole entry, looked up): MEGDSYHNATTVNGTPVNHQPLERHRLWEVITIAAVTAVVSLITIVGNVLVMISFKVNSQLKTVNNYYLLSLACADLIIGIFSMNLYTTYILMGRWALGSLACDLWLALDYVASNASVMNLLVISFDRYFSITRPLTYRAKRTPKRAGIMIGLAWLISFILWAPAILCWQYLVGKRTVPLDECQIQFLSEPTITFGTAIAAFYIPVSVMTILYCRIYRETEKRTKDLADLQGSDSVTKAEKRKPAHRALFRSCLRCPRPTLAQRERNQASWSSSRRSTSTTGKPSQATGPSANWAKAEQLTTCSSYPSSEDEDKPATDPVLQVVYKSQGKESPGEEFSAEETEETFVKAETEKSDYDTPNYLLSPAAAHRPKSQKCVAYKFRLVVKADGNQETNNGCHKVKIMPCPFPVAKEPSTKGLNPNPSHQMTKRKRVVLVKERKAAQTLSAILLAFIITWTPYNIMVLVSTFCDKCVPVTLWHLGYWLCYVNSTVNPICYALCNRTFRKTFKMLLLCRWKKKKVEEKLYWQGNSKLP
M5 PAM: CHRM5 positive allosteric modulation. P08912. CHO-K1 hM5, Fluo-8 calcium, ACh EC20 PAM; 0% = ACh EC20, 100% = ACh EC100. activation, % at 3 µM. 0.3% of 360,000 active. AID 624038;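 active = activation above the run cutoff, the mean activation of all test compounds plus 3 SD, cut at about 18% in these data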
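System – CHO-K1 hM5 cells · Compound – 3 µM, single dose · Incubation – compound preincubation 140 s before EC20 acetylcholine addition · Technique – Fluo-8 calcium fluorescence · Measure – Max/basal fluorescence ratio as % of EC20–EC100 ACh window · Benchmarks – low control EC20 acetylcholine (0%), high control EC100 acetylcholine (100%) · Replication – singlicate, one well per test compound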
M5 antag: CHRM5 antagonism in calcium assay | P08912 | CHO-hM5 cells, Fluo-8 calcium fluorescence, ACh EC80 | inhibition, % at 3 µM | 0.59% of 360,000 active | AID 624040;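 active = inhibition above a per-plate cutoff, the mean of that plate's test compounds plus 3 SD, cut at about 27% in these data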;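 note: 0% = acetylcholine EC80 with DMSO and 100% = DMSO without agonist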
CHRM4 antagonist: CHRM4 antagonism in calcium assay; CHO-hM4 cells, ACh EC80, Fluo-8 calcium fluorescence; inhibition, % at 3 µM; 0.73% of 360,000 active; AID 624125;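 active = inhibition above its plate's cutoff, the mean inhibition of sample wells plus 3 SD, cut at about 27% in these data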;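 note: 0% = acetylcholine EC80 with DMSO and 100% = DMSO without agonist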
* = called active by the depositor.

For C=CCN1C(=O)C2C3CC(=O)C(c4ccccc43)C2C1=O (stereo unspecified) the results were M4 ag 1, CHRM4 PAM 2, CHRM5 agonist -2, M5 PAM -1, M5 antag 6 and CHRM4 antagonist 3.
For Cn1nc(C(F)(F)F)c(-c2ccc(Br)cc2)c1NC(=O)Nc1ccc(F)cc1F the results were M4 ag 14, CHRM4 PAM -14, CHRM5 agonist 9, M5 PAM -20, M5 antag 30* and CHRM4 antagonist 8.
Screening CN(C(=O)CSc1nccc(=O)[nH]1)C1CCCCC1 returned M4 ag 1, CHRM4 PAM 22*, CHRM5 agonist -1, M5 PAM 17, M5 antag -7 and CHRM4 antagonist -17.
For CCCNC(=S)Nc1cccc(C(F)(F)F)c1 the results were M4 ag 1, CHRM4 PAM 6, CHRM5 agonist 1, M5 PAM 1, M5 antag 2 and CHRM4 antagonist -1.
`O=C(/C=C/c1ccccc1)NC(NC(=S)Nc1ccc(Cl)cc1)C(Cl)(Cl)Cl` (stereo unspecified) gave M4 ag 8, CHRM4 PAM -6, CHRM5 agonist -3, M5 PAM -31, M5 antag 15 and CHRM4 antagonist 10.
CC(Sc1ccccc1)C(=O)N/N=C/c1cccnc1 (stereo unspecified) was read as M4 ag 4, CHRM4 PAM 4, CHRM5 agonist -1, M5 PAM 4, M5 antag 1 and CHRM4 antagonist -10.
C=CCCCCCCCCC(=O)NNC1CC(=O)N(c2ccccc2)C1=O (stereo unspecified) was read as M4 ag 1, CHRM4 PAM -4, CHRM5 agonist 4, M5 PAM 6, M5 antag -5 and CHRM4 antagonist 1.
`COc1ccc(C)cc1NC(C)C(=O)NC(=O)NC1CCCCC1` (stereo unspecified) gave M4 ag -1, CHRM4 PAM 3, CHRM5 agonist -2, M5 PAM 7, M5 antag 1 and CHRM4 antagonist 2.
`Fc1ccc(C(CCCn2nnc(-c3cccnc3)n2)c2ccc(F)cc2)cc1` gave M4 ag 6, CHRM4 PAM -18, CHRM5 agonist -10, M5 PAM -54, M5 antag 22 and CHRM4 antagonist 29*.
Screening Cc1cnc(NC(=O)NCC2CCCC(CNC(=O)Nc3ncc(C)s3)C2)s1 (stereo unspecified) returned M4 ag 20, CHRM4 PAM 48*, CHRM5 agonist 2, M5 PAM 27*, M5 antag 17 and CHRM4 antagonist 9.
Cn1cc(CNC(=O)c2cc(COc3ccc4c(c3)CCCC4)on2)cn1 was read as M4 ag 8, CHRM4 PAM 3, CHRM5 agonist -4, M5 PAM -2, M5 antag 4 and CHRM4 antagonist 3.
For Cc1nn2c(SCC(=O)c3cccs3)cc(C(C)(C)C)nc2c1-c1ccccc1 the results were M4 ag 1, CHRM4 PAM 7, CHRM5 agonist 0, M5 PAM 2, M5 antag 6 and CHRM4 antagonist -3.
`O=[N+]([O-])c1ccc(CN2CCC(Cc3ccccc3)CC2)cc1` gave M4 ag -2, CHRM4 PAM -14, CHRM5 agonist -8, M5 PAM -8, M5 antag 5 and CHRM4 antagonist 8.
Screening CCCc1nn2c(=O)cc(CSCC(=O)Nc3ccc(C)cc3)nc2s1 returned M4 ag 3, CHRM4 PAM 5, CHRM5 agonist -5, M5 PAM -4, M5 antag 1 and CHRM4 antagonist -23.
`CCCN1C=CC(=CC=C(C#N)C#N)C=C1` gave M4 ag 25, CHRM4 PAM -11, CHRM5 agonist 31*, M5 PAM -15, M5 antag 23 and CHRM4 antagonist 17.
